# “Also recorded” adds a separate entry of the source.
# Experiments:
# [1] = test system: DU145 cells; assay: Cell cycle assay, propidium iodide flow cytometry; assay type: cell-based; conditions: DU145, 24 h
# How it was run: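 DU145 cells were treated 24 h after plating with increasing test compound concentrations (3, 10, 30 μM) or silibinin (30 μM), and harvested 24 h later. They were PBS-washed, fixed in ice-cold 70% ethanol for ≥24 h, rewashed in room-temperature PBS and stained with propidium iodide plus RNase-A (30 min, 37 °C). Flow cytometry followed. Data are mean ± SD of three experiments.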
# [2] = test system: DU145 cells; assay: Apoptosis assay, Annexin V-FITC/Propidium Iodide flow cytometry; assay type: cell-based; conditions: 24 h
# How it was run: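 DU145 cells in six-well plates were treated 24 h at 37 °C with vehicle, test compound (3, 10, 30 μM) or silibinin reference (30 μM). Cells were harvested, washed in ice-cold PBS, stained with an Annexin V-FITC apoptosis kit and analysed by flow cytometry. Data are mean ± SD of three individual experiments.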
# [3] = cited from earlier work
structure (smiles),measurement,setting,value
"COc1cc(C2Oc3cc(C4Oc5cc(O)cc(O)c5C(=O)C4OC(=O)CCC(=O)O[C@H]4O[C@@H](CO)C(O)[C@@H](O)[C@@H]4O)ccc3OC2CO)ccc1O (stereo partly drawn) [Compound 15, 5,7-Dihydroxy-2-[3-(4-hydroxy-3-methoxyphenyl)-2-(hydroxymethyl)-2,3-dihydrobenzo[b][1,4]dioxin-6-yl]-4-oxochroman-3-yl [(2R,3S,4R,6S)-3,4,5-trihydroxy-6-(hydroxymethyl)tetrahydro-2H-pyran-2-yl] succinate]",effect on cell cycle (in words),[1],arrested cell cycle at G2/M phase; also recorded: blocked the tumor cells in G2/M -phase progression
same,induction of apoptosis (in words),"[2]; DU145, 3, 10 and 30 μM",induced apoptosis in DU145 cells; also recorded: markedly induced cell apoptosis in a dose-dependent manner
same,ability to promote DU145 cell apoptosis relative to silibinin,"[2]; DU145, same concentration of 30 μM",approximately 2 times
COc1cc(C2Oc3cc([C@H]4Oc5cc(O)cc(O)c5C(=O)[C@@H]4O)ccc3OC2CO)ccc1O (stereo partly shown) [Silibinin],Solubility in H2O,[3],less than 0.4 mg/L
